Screens (PubChem BioAssay)
Most compounds without a hit are left out; they make up all but 2.3% or so of the library.
TRPC6 act = activates the mouse TRPC6 cation channel; Q61143; HEK293-TRPC6 membrane potential dye fluorescence; active compounds read high; B-score at 10 µM; actives 0.13% (n = 310,000);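 active = B-score of the integrated fluorescence ratio above library mean plus 3 SD, and starting fluorescence ratio within library mean plus 5 SD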;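 also: higher score means more depolarization so channel activation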
Target sequence (Q61143 whole entry, looked up): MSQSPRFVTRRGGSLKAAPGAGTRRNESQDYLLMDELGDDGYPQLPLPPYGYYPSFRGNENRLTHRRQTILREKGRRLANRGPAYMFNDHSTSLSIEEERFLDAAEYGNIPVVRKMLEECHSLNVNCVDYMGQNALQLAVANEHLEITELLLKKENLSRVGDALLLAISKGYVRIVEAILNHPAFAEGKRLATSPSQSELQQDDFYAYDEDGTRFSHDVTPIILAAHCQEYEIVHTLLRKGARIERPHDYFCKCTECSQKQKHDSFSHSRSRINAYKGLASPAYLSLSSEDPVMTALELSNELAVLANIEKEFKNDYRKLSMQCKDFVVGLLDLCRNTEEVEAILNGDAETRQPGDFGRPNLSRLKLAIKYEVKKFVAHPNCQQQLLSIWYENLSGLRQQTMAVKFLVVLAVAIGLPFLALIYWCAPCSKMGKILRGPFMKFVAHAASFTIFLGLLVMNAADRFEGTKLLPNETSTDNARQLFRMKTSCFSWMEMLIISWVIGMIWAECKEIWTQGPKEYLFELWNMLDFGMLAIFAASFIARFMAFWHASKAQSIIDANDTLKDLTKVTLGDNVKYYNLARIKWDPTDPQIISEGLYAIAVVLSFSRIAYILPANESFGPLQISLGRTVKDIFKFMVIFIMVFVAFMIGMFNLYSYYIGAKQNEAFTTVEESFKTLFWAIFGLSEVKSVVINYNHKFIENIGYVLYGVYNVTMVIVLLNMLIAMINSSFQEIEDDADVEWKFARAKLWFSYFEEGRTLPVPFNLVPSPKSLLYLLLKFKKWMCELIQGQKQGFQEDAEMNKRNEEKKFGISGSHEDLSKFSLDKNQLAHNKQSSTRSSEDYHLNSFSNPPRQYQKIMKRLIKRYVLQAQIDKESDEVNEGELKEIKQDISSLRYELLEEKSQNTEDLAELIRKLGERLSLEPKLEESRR
TRPC4 potent = TRPC4 (mouse) allosteric potentiation. B-score at 10 µM. actives 0.42% (n = 310,000). HEK293 TRPC4beta/mu-opioid, DAMGO EC20, Fluo-4 Ca2+ flux; active compounds read high. AID 2227. Q9QUQ5;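 active = B-score of calcium response area above 5 SD of library B-scores, with initial fluorescence ratio within 5 SD of library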
TRPC6 inhibitor = mouse TRPC6 channel inhibition; Q61143; HEK293-TRPC6, membrane potential dye, ACh-evoked depolarization; active compounds read low; B-score at 10 µM; actives 1.1% (n = 310,000);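 active = B-score under library mean minus 3 SD, initial fluorescence not abnormally high, positive integrated signal ratio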;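 also: B-score derived from integrated fluorescence ratio over the kinetic read; more negative B-score means stronger inhibition of depolarization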
TRPC4 agonist = TRPC4 (mouse) channel activation; Q9QUQ5; HEK293 TRPC4beta/mu-opioid, Fluo4 calcium fluorescence; active compounds read high; B-score at 10 µM; actives 0.49% (n = 310,000);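 active = B-score above 5 SD of library B-scores, and initial fluorescence ratio not above library mean plus 5 SD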;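 also: positive B-score marks a calcium rise read as TRPC4 activation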
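Material: TRPC4beta and mu-opioid receptor HEK293 stable cells | Incubation: 45 min room-temperature Fluo4 loading, 110 s read | Detection: Kinetic Fluo4 calcium fluorescence | Measure: Integrated baseline-normalised fluorescence ratio, converted to per-well B score | Benchmarks: Low control buffer alone, high control maximal DAMGO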
TRPC4 inh = inhibitors of mouse TRPC4 channel | Q9QUQ5 | HEK293 TRPC4beta/mu-opioid, DAMGO-evoked Fluo4 calcium flux; active compounds read low | B-score at 10 µM | actives 0.39% (n = 300,000) | AID 2247;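 active = B-score over 3 SD under the library average, no early fluorescence shift, positive overall ratio signal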
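material = TRPC4beta/mu-opioid receptor HEK293 cell line | probe or stimulus = sequential submaximal and maximal DAMGO stimulation | compound dosing = one concentration per compound | measured by = Fluo4 Ca2+ flux fluorescence | evaluation = integrated fluorescence ratio relative to baseline, converted to per-well B score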
Numbers stand for hits.

For C=CCn1c(SCC(=O)Nc2ccc(F)cc2)nnc1-c1cnccn1 the results were TRPC6 act inactive, TRPC4 potent inactive, TRPC6 inhibitor inactive, TRPC4 agonist inactive and TRPC4 inh inactive.
For CCCN1CCC(NC(=O)Cc2ccc(C)cc2)CC1 the results were TRPC6 act inactive, TRPC4 potent 10, TRPC6 inhibitor inactive, TRPC4 agonist 62 and TRPC4 inh inactive.
Cc1ccccc1N(C(=O)c1snc(C(N)=O)c1N)C(C(=O)NC1CCCC1)c1ccco1 (stereo not drawn) was read as TRPC6 act inactive, TRPC4 potent inactive, TRPC6 inhibitor inactive, TRPC4 agonist inactive and TRPC4 inh -8.
For Cc1cc(Cl)cc2c1NC(=O)[C@]21[C@@H]2C(=O)N(Cc3ccccc3)C(=O)[C@@H]2[C@@H]2CCCN21 the results were TRPC6 act inactive, TRPC4 potent inactive, TRPC6 inhibitor inactive, TRPC4 agonist 50 and TRPC4 inh inactive.
Screening Cc1ccc(NC(=S)NC2CC3CCCC(C2)N3Cc2cccs2)cc1 (stereo not drawn) returned TRPC6 act inactive, TRPC4 potent inactive, TRPC6 inhibitor inactive, TRPC4 agonist 48 and TRPC4 inh inactive.
CN(CCCC(=O)O)c1ccc(N=Nc2ccc([N+](=O)[O-])cc2)cc1 was read as TRPC6 act inactive, TRPC4 potent inactive, TRPC6 inhibitor inactive, TRPC4 agonist inactive and TRPC4 inh inactive.
`COc1ccc(Cl)cc1C(=O)NCCN(C)C` gave TRPC6 act inactive, TRPC4 potent 28, TRPC6 inhibitor inactive, TRPC4 agonist inactive and TRPC4 inh inactive.
CN1CCN(CCCNC(=O)c2cc3c(-c4ccc(Cl)cc4)nn(C)c3s2)CC1 was read as TRPC6 act inactive, TRPC4 potent 11, TRPC6 inhibitor inactive, TRPC4 agonist inactive and TRPC4 inh inactive.
Screening CCCc1[nH]nc2c1C(CCc1ccccc1)C(C#N)=C(N)O2 (stereo not drawn) returned TRPC6 act inactive, TRPC4 potent 13, TRPC6 inhibitor inactive, TRPC4 agonist inactive and TRPC4 inh inactive.
For COc1ccc(C(=O)OC2CCCCC2CN(C)C)cc1 (stereo not drawn) the results were TRPC6 act inactive, TRPC4 potent inactive, TRPC6 inhibitor inactive, TRPC4 agonist inactive and TRPC4 inh inactive.
`NC(N)=NC(=O)Cc1c(Cl)cccc1Cl` gave TRPC6 act inactive, TRPC4 potent inactive, TRPC6 inhibitor inactive, TRPC4 agonist 46 and TRPC4 inh inactive.
`CCOC(=O)c1c(NC(=O)C2CC(Cl)=CCC2C(=O)O)sc2c1CCCCC2` (stereo not drawn) gave TRPC6 act inactive, TRPC4 potent inactive, TRPC6 inhibitor inactive, TRPC4 agonist inactive and TRPC4 inh -6.
`N=c1c2c(-c3ccccc3)c(-c3ccccc3)n(Cc3ccccc3)c2ncn1CCCn1ccnc1` gave TRPC6 act inactive, TRPC4 potent inactive, TRPC6 inhibitor -6.57, TRPC4 agonist inactive and TRPC4 inh inactive.
COc1ccccc1N(C(=O)c1snc(C(N)=O)c1N)C(C(=O)NC1CCCC1)c1ccc2ncccc2c1 (stereo not drawn) was read as TRPC6 act inactive, TRPC4 potent inactive, TRPC6 inhibitor inactive, TRPC4 agonist inactive and TRPC4 inh -6.
CC[n+]1c(/C=C/N(C)c2ccccc2)oc2ccc(F)cc21 was read as TRPC6 act inactive, TRPC4 potent inactive, TRPC6 inhibitor inactive, TRPC4 agonist inactive and TRPC4 inh inactive.
`O=C(Nc1cccc([N+](=O)[O-])c1)N1CCCCCC1` gave TRPC6 act inactive, TRPC4 potent inactive, TRPC6 inhibitor inactive, TRPC4 agonist inactive and TRPC4 inh inactive.
Screening COc1ccccc1N1CCN(C(c2cccs2)C(C)NC(=O)c2ccco2)CC1 (stereo not drawn) returned TRPC6 act inactive, TRPC4 potent inactive, TRPC6 inhibitor inactive, TRPC4 agonist 103 and TRPC4 inh inactive.
O=C(Cc1c(F)cccc1Cl)N1CCN(S(=O)(=O)c2cccc(F)c2)CC1 was read as TRPC6 act inactive, TRPC4 potent inactive, TRPC6 inhibitor inactive, TRPC4 agonist inactive and TRPC4 inh inactive.
O=C(O)c1ccc(S(=O)(=O)c2ccc(Sc3ccc(C(=O)O)c(C(=O)O)c3)cc2)cc1 was read as TRPC6 act inactive, TRPC4 potent inactive, TRPC6 inhibitor inactive, TRPC4 agonist inactive and TRPC4 inh inactive.
For CCCCCCCCNC(=S)NCCN1CCCCC1 the results were TRPC6 act inactive, TRPC4 potent inactive, TRPC6 inhibitor inactive, TRPC4 agonist inactive and TRPC4 inh inactive.
`O=C(/C=C/c1ccco1)Oc1cc(Br)cc(/C=N/NC(=O)c2ccccc2O)c1` gave TRPC6 act inactive, TRPC4 potent 12, TRPC6 inhibitor inactive, TRPC4 agonist inactive and TRPC4 inh inactive.
CN(Cc1ccccc1)Cc1c(O)ccc2ccccc12 was read as TRPC6 act inactive, TRPC4 potent inactive, TRPC6 inhibitor inactive, TRPC4 agonist inactive and TRPC4 inh inactive.
Screening Cc1ccc(C)c(N(C(=O)c2snc(C(N)=O)c2N)C(C(=O)NCC2CCCO2)c2cccs2)c1 (stereo not drawn) returned TRPC6 act inactive, TRPC4 potent inactive, TRPC6 inhibitor inactive, TRPC4 agonist inactive and TRPC4 inh inactive.
Cc1ccc(C2=NC(C(F)(F)F)(C(F)(F)F)c3c(n(-c4ccc(F)cc4)c(=O)[nH]c3=O)N2)cc1 was read as TRPC6 act inactive, TRPC4 potent 12, TRPC6 inhibitor inactive, TRPC4 agonist inactive and TRPC4 inh inactive.
Screening C=CCOc1ccc(C(=O)Nc2ccccc2C(=O)NCc2cccnc2)cc1 returned TRPC6 act inactive, TRPC4 potent inactive, TRPC6 inhibitor inactive, TRPC4 agonist inactive and TRPC4 inh inactive.
For N#CC1=C(N)OC2=C(CN(Cc3ccccc3)C/C2=C\c2cccnc2)C1c1cccnc1 (stereo not drawn) the results were TRPC6 act inactive, TRPC4 potent inactive, TRPC6 inhibitor inactive, TRPC4 agonist inactive and TRPC4 inh inactive.
For O=C(NCCc1cnc[nH]1)c1ccc(-c2ccccc2)cc1 the results were TRPC6 act inactive, TRPC4 potent inactive, TRPC6 inhibitor inactive, TRPC4 agonist 106 and TRPC4 inh inactive.
Screening COCCn1nnnc1C(c1cccc(OC)c1OC)N1CCN(C2CCCCC2)CC1 (stereo not drawn) returned TRPC6 act inactive, TRPC4 potent inactive, TRPC6 inhibitor inactive, TRPC4 agonist inactive and TRPC4 inh -6.
Clc1ccccc1Cc1noc(CN2CCCCC2c2ccccn2)n1 (stereo not drawn) was read as TRPC6 act inactive, TRPC4 potent inactive, TRPC6 inhibitor inactive, TRPC4 agonist inactive and TRPC4 inh inactive.
Screening O=C(N/N=C/c1ccccn1)c1[nH]c2ccc([N+](=O)[O-])cc2c1-c1ccccc1 returned TRPC6 act inactive, TRPC4 potent inactive, TRPC6 inhibitor inactive, TRPC4 agonist inactive and TRPC4 inh -6.
Screening COc1cc(/C=C2/CCCC(C(=O)C(F)(F)F)=C2O)ccc1O returned TRPC6 act inactive, TRPC4 potent inactive, TRPC6 inhibitor inactive, TRPC4 agonist inactive and TRPC4 inh inactive.
